The sample as a whole holds a higher share of hits than the screen did.
INS promoter act: TRM-6 insulin promoter activation; activation, % at 2 µM; TRM-6 cells (human fetal islet line), insulin promoter eGFP reporter, imaging; plate-scaled: unstimulated 0, stimulated control 100; 130,000 tested, 0.81% active;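 active means activation at 2 µM above a set limit, confirmed on inspection of the cell images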;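 further: share of cells whose green reporter signal exceeds an intensity cutoff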
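test system = TRM-6 insulin promoter–eGFP reporter cells | benchmarks = stimulated versus unstimulated wells as plate controls | read-out basis = percent cells above green-intensity threshold, converted to percent activation versus plate controls | detection = fixed-cell fluorescence microscopy, eGFP plus Hoechst | incubation = tamoxifen pre-incubation 15 h overnight, then compound exposure 48 h at 37 °C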
Large screens that a line does not name were inactive.

C=CCn1c(SCc2ccccc2)nnc1-c1cccnc1	none
Cc1nnc(SCC(=O)Nc2ccc(Cl)cn2)s1	none
COc1cccc2c1C(=O)c1c(O)c3c(c(O)c1C2=O)C[C@@](O)(C(=O)CO)C[C@@H]3O[C@H]1C[C@H](N)[C@H](O)[C@H](C)O1	INS promoter act 354
Cc1cccc(NC(=O)c2cc3cc([N+](=O)[O-])ccc3s2)n1	none
CC(C)CNC(=O)C1CCCN(C(=O)NCc2ccccc2)C1 (centres undefined)	none
COc1ccc(CNC(=O)C(c2ccc(C)cc2)N(Cc2cccs2)C(=O)c2ccc3c(c2)OCCO3)cc1 (centres undefined)	none
Cc1ccc([N+](=O)[O-])cc1N/C=C1\CCc2ccccc2C1=O	none
CC1CC(C)CN(CCOc2ccccc2-c2ccccc2)C1 (centres undefined)	INS promoter act 464
CCC1(CC)C(=O)NC(=O)NC1=Nc1cccc(OC)c1	INS promoter act 168
Cn1c(NCc2c(O)ccc3ccccc23)nc2ccccc21	none
O=C(NCc1ccccc1C(F)(F)F)C12CN(Cc3ccccc3)CC1C(c1ccc([N+](=O)[O-])cc1)=NO2 (centres undefined)	none
CCn1c(SCC(=O)Nc2ccc(C(=O)OC)cc2)nc2cccnc21	none
CCCCC(=O)Nc1ccc(C(=O)Nc2ccc3c(c2)OCO3)cc1	INS promoter act 475.0
COc1cccc(NC(=O)C2C3C=CC(O3)C2C(=O)NCc2cccnc2)c1 (centres undefined)	none
CC1(C)C(=O)NCCN1C(=O)CCC(=O)O	none
Cc1ccc(C)c(C(=O)Cn2ncc(Cl)c(Cl)c2=O)c1	none
COc1ccc([N+](=O)[O-])cc1NC(=O)CCN1CCN(CCO)CC1	none
Cc1cc(C)nc(/N=C(/NC(=O)Nc2cccc(Cl)c2)Nc2ccccc2)n1	none
C/C(=N\NC(=O)c1ccccc1-n1cccc1)C1CC1	none
COC(=O)c1cc(OC)c(OC)cc1NC(=O)c1ccc(OC)c(OC)c1	none
CC1=CC(C)(C)N2C(=O)C3(N=C(N)NC(Nc4ccccc4)=N3)c3cc(C)cc1c32 (centres undefined)	INS promoter act 481
Cc1ccc(-c2nnc(N3CCOCC3)c3ccccc23)cc1S(=O)(=O)NCC1CCCO1 (centres undefined)	none
COc1cc(C(=O)O)cc(Br)c1OC1CCCC1	none
O=C(Nc1cccc(C(F)(F)F)c1)c1ccccc1NC(=O)C1CCCCC1	none
COc1ccc(NS(=O)(=O)c2cc(N/C(=N\S(=O)(=O)c3ccccc3)c3ccc(F)cc3)ccc2Cl)cc1	INS promoter act 76
OC(CSc1ccc(F)cc1)CN1CCN(c2ccccc2)CC1 (centres undefined)	INS promoter act 117.6
O=C(CN1C(=O)S/C(=C/c2cccnc2)C1=O)N1CCOCC1	none
COCCn1c(SCC(=O)NCc2ccco2)nnc1C(C)C	none
O=C(/C=C/c1ccc(Cl)cc1)N1CCN(c2ncccn2)CC1	none
COc1ccc(NC2=C(C(C)=O)C(c3ccc(OC)cc3)C(C(C)=O)C(C)(O)C2)cc1 (centres undefined)	INS promoter act 316.7
Cc1noc(NS(=O)(=O)c2ccc(NC(=O)Nc3ccc(Cl)c(Cl)c3)cc2)c1C	none
O=C(Nc1c2c(nc3ccccc13)CCCC2)c1cccc([N+](=O)[O-])c1	INS promoter act 380
CCN(CC)S(=O)(=O)c1cccc(C(=O)N2CC(O)CC2C(=O)O)c1 (centres undefined)	INS promoter act 442.9
O=C(O)C1C2C=CC(C2)C1C(=O)Nc1cccc(F)c1 (centres undefined)	none
Cc1nn(-c2cc(N3CCCC3)ccc2[N+](=O)[O-])c(=O)c2ccccc12	INS promoter act 134
Nc1nc(SCC(=O)Nc2ncc(C(F)(F)F)cc2Cl)n[nH]1	none
Cc1cc(NC(=O)C2CCCCC2)ccc1NC(=O)c1ccccc1Cl	none
CCn1c(CSCc2ccc(F)cc2)nnc1SCC(=O)N1CCN(c2ccccc2)CC1	INS promoter act 95
CCNC(=O)CC1C(=O)N(c2ccccc2)C(=O)N1CCc1ccc(OC)c(OC)c1 (centres undefined)	none
CCSCc1nnc(SCC(=O)Nc2cccc(SC)c2)n1C	INS promoter act 425
COc1cc(NS(=O)(=O)c2ccc(Cl)cc2)c(C(=O)O)cc1OC	none
Fc1ccccc1CSc1nc2ccccc2[nH]1	none
Cc1ccc(-c2nnn(CC(=O)N(CC(=O)NC(C)C)c3cnc4ccccc4c3)n2)o1	none
CNC(=O)CSc1nnnn1-c1cc(C)ccc1C	none
CCOC(=O)N1CCN(C(=O)CSc2ccc(-c3ccccc3)nn2)CC1	none
OCC1(Cc2ccccc2)CCCN(Cc2cnn(-c3ccccc3)c2)C1 (centres undefined)	none
COC(=O)c1cc(NC(=O)c2cccc(Cl)c2)c(=O)oc1/C=C/Nc1cc(C)cc(C)c1	INS promoter act 809
CCCN(Cc1cc2cc(C)ccc2[nH]c1=O)C(=O)c1cccc(OC)c1	INS promoter act 196.8
O=C(CSc1ncn[nH]1)NCCC(c1ccccc1)c1ccccc1	INS promoter act 85
O=C(N/C(=C/c1cccs1)C(=O)N1CCCCCC1)c1ccccc1	none
Cc1cc(C(=O)CSc2ccc3c(c2)OCCO3)c(C)n1C1CC1	none
CN(C)C=Nc1c(Br)cc(Br)c2nonc12	INS promoter act 203.0
Cc1ccc(S(=O)(=O)NCc2ccco2)cc1C(N)=O	none
COc1ccc(CN2CC(C(=O)NCCC3=CCCCC3)CC2=O)cc1 (centres undefined)	none
Cc1c(Cl)ccc2c1NC(=O)[C@]21N[C@@H](Cc2ccccc2)[C@H]2C(=O)N(c3ccc(F)cc3)C(=O)[C@H]21	none
CS(=O)(=O)N1CCC(C(=O)N2CCN(c3ccccc3F)CC2)CC1	none
COC(=O)C1(CCSC)NC(c2ccco2)C2C(=O)N(C)C(=O)C21 (centres undefined)	none
N#Cc1c2c(nc(N)c1-c1ccccc1)CCCCC2	none
COc1ccc(CNC(=O)COc2cc(=O)n(C)c3ccccc23)cc1	none
O=C(CSCc1ccccc1)N1CCN(c2ccc(F)cc2)CC1	none
COC(=O)CN(c1ccc(OCc2ccccc2)cc1)S(C)(=O)=O	none
COC(=O)NNC(=O)c1ccccc1C	none
Cc1cc(Nc2ccccc2C(=O)O)nc2nc3ccccc3c(=O)n12	INS promoter act 146
CCN(CC)c1cc(C)c2cc(NC(=O)c3ccc(Br)o3)ccc2n1	none
NS(=O)(=O)c1ccc(NC(=S)Nc2cc(Cl)c(Cl)cc2Cl)cc1	none
CCOc1ccccc1C(=O)N[C@H](C(=O)OCc1cc([N+](=O)[O-])cc2c1OCOC2)C(C)C	none
O=C(CSc1nnc(-c2ccco2)n1CC1CCCO1)NC1CCCC1 (centres undefined)	none
Cc1ccc(-c2noc(CCC(=O)N(C)c3ccccc3C)n2)cc1	none
CCOc1ccc(N(CC(=O)NCc2cccc(OC)c2)S(=O)(=O)c2c(C)noc2C)cc1	none
Cc1nnc2c(-c3ccccc3)nc3ccccc3n12	none
CC(c1ccccc1)N1CCn2c(nc3cc(NS(C)(=O)=O)ccc32)C1 (centres undefined)	none
NC(=O)C1(N2CCCCC2)CCN(Cc2ccccc2Cl)CC1	INS promoter act 456
CCCNC(=O)CN1C(=O)NC(CCc2ccccc2)C1=O (centres undefined)	none
COc1ccc(Cl)cc1NC(=O)CN(C)CC(=O)Nc1ccc(C)cc1Br	none
O=C1NC(=O)C2(COC(c3ccccc3Cl)OC2)S1 (centres undefined)	none
CCOC(=O)c1cc(-c2ccccc2)n(CCC(=O)N2CCN(c3ccccn3)CC2)c1C	none
COc1ccc(-c2[nH]n(-c3ccc([N+](=O)[O-])cc3)c(=O)c2C=NCc2ccccc2)cc1	none
C/C(CC(=O)NCc1ccco1)=N\NC(=O)COc1ccc(C)cc1	none
FC(F)(F)c1cc(-c2ccco2)nc(NCCc2ccccc2)n1	none
O=C(CSc1n[nH]c(-c2ccccc2Br)n1)NCCN1C(=O)CSC1=O	none

Source: PubChem BioAssay
